Screening results as filed in PubChem BioAssay.
A selection: hits, their analogues and other compounds. The true share with any hit is near 1.8%.
STAT1 blocker: STAT1 signaling inhibition; hit rate 0.35% among 200,000; inhibition, % at 5.5 µM; NIH 3T3 STAT1-luciferase reporter, IFN-gamma, luminescence;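 active means inhibition above a set limit, the mean inhibition across all tested compounds plus 3 SD, cut at about 34% in these data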
PPC-1+TRAIL kill: PPC-1 cancer cell killing with TRAIL present. PPC-1 cells + TRAIL, ATPLite viability luminescence. cell killing (% activity), % at 4 µM or 5 µM. hit rate 0.41% among 220,000. AID 1443;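 active means cell killing above 50% in the first pass at 4 µM, then a duplicate retest at 5 µM averaging 50% or more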
STAT3 inh: reduces IL-6 driven STAT3 reporter signal; U3A cells, IL-6 STAT3-luciferase reporter, luminescence; host cell line lacks STAT1; AID 862; inhibition, % at 5.5 µM; hit rate 0.89% among 190,000;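 active means inhibition above the mean inhibition across all screened compounds plus 3 SD, cut at about 44% in these data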
STAT3 act: increases IL-6 driven STAT3 reporter signal; hit rate 0.91% among 190,000; activation (% of control), % at 5.6 µM; AID 871; U3A cells, IL-6 STAT3-luciferase reporter, luminescence; 100% = signal with IL-6 EC80 alone;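 active means activation above the screen-wide mean of compound activation plus 3 SD, cut at about 130% in these data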
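Assay system – human STAT1-deficient U3A cells with stable STAT3-luciferase reporter · Also added – IL-6 (33 ng/mL) · Schedule – compound 1 h, then IL-6 6 h at 37 °C · Technique – reporter luminescence signal · Evaluation – % activation versus median of IL-6-stimulated wells · Benchmarks – IL-6-only wells as 100% reference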
TRAIL sens C8: sensitizes caspase-8 expressing cells to TRAIL; inhibition (viability loss, TRAIL sensitization), % at 10 µM; AID 624354; hit rate 1% among 360,000; NB7+C8 cells + TRAIL, ATPlite viability luminescence;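 active means compounds causing at least 50% loss of cell viability in the single-dose screen, relative to plate controls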
PPC-1 tox: PPC-1 cell cytotoxicity. hit rate 50% among 1,200. shares compounds with PPC-1+TRAIL kill. PPC-1 viability, ATPlite luminescence, overnight. AID 1447. cytotoxicity, % at 5 µM;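 active means reconfirmed compounds whose average cytotoxicity reaches 50% or more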
Hits are given with their value; 0 = inactive; - = not tested or not shown.

SMILES | STAT1 blocker | PPC-1+TRAIL kill | STAT3 inh | STAT3 act | TRAIL sens C8 | PPC-1 tox
Cc1ccc(OCc2nc(-c3ccccn3)no2)c(Br)c1 | 48 | 0 | 83 | 0 | 59 | 0
Cc1nn(-c2ccccc2)c(C)c1C(=O)OCC(=O)N1c2ccccc2NC(=O)C1(C)C | 0 | 0 | 0 | 0 | 0 | -
COc1ccc(S(=O)(=O)N(C)C)cc1NC(=O)COC(=O)c1nc2nccc(C)n2n1 | - | 0 | - | - | 0 | -
COc1ccc2nc(-c3cccc(N)c3)[nH]c2c1 | 0 | 52 | 0 | 0 | 52 | 52
CC(=Nc1cccc(O)c1)c1sc2ccccc2c1O | 0 | 0 | 0 | 0 | 0 | -
O=C(CCNc1ccc(F)cc1)c1ccco1 | 0 | 0 | 0 | 0 | 0 | 0
Cc1cc(C)nc(N/N=C/c2c[nH]c3ccccc23)n1 | 0 | 0 | 0 | 0 | 0 | -
O=C(CCNS(=O)(=O)c1ccccc1)OCC(=O)c1ccc[nH]1 | - | - | - | - | 0 | -
Nc1ccc(-c2nc3ccc(N)cc3s2)cc1 | - | 82 | - | - | 84 | 80
CCn1c(SCC(=O)Nc2cc(C)nn2-c2ccccc2)nnc1-c1cccs1 | - | 0 | - | - | 0 | -
C/C(=N\N1C(=O)c2ccccc2NC1c1ccccc1)c1ccccc1O (stereo not given) | 0 | 0 | 0 | 0 | 70 | 0
O=C(Nc1ccc2c(c1)OCCO2)c1ccc(Br)o1 | 0 | 52 | 0 | 0 | 61 | 51
CCCCOc1ccc(N(CC(=O)NCCOC)C(=O)CCC(=O)Nc2ccccn2)cc1 | - | - | - | - | 0 | -
Cc1cccc(C(=O)n2c(=S)nc3ccccn32)c1 | 0 | 70 | 0 | 0 | 74 | 70
CCn1c(SC)nc2c(c1=O)SC(C)C2 (stereo not given) | 0 | 0 | 0 | 0 | 0 | 0
CC(C)CCC1(C)NC(=O)N(CC(=O)NCC(=O)Nc2ccc(F)c(F)c2F)C1=O (stereo not given) | - | - | - | - | 0 | -
CSc1ccc(/C=C/C(=O)NC(=O)c2ccccc2O)cc1 | 0 | 60 | 0 | 0 | 52 | 62
COc1nc(Nc2nc3ccccc3c(=O)[nH]2)nc2ccc(C)cc12 | - | 51 | - | - | 0 | 51
CCc1c(C)n2nc(C)cc2[nH]c1=O | 0 | 0 | 0 | 0 | 0 | 0
CC1CCN(C(=O)COC(=O)CNC(=O)C23CC4CC(CC(C4)C2)C3)CC1 | - | - | - | - | 0 | -
Cc1ccccc1S(=O)(=O)Nc1nc2ccccc2nc1Cl | 0 | 0 | 0 | 0 | 0 | -
Cc1nc(-c2ccccc2)sc1C(=O)NN | 0 | 0 | 0 | 0 | 0 | 0
CC(=O)c1sc2c(c1OC(=O)c1ccc(Cl)cc1Cl)c(=O)n(-c1ccccc1)c(=S)n2-c1ccccc1 | - | 0 | - | - | 0 | 0
O=C(N/N=C/c1ccc2c(c1)OCO2)c1ccc2c(c1)OCO2 | - | - | - | - | 0 | -
Cc1cnc(NC(=O)COc2ccccc2Cl)s1 | 61 | 60 | 92 | 0 | 77 | 59
SMILES | STAT1 blocker | PPC-1+TRAIL kill | STAT3 inh | STAT3 act | TRAIL sens C8 | PPC-1 tox
CC(=O)Oc1ccc(C(=O)NCCc2ccccc2)cc1 | 0 | 0 | 0 | 0 | 0 | -
Cc1cccn2c1nc(=S)n2C(=O)c1ccco1 | 0 | 0 | 0 | 0 | 0 | -
O=C(c1nc2nc(-c3ccccc3)cc(C(F)(F)F)n2n1)N1CCCCC1 | 0 | 0 | 0 | 0 | 0 | 0
Cc1cccc(NC(=O)CN(C)S(=O)(=O)c2ccc(Br)cc2)n1 | 0 | 0 | 0 | 0 | 0 | -
Cc1ccc(-c2cc(C(=O)N3CCN(C(=O)c4ccco4)CC3)no2)cc1 | 0 | 0 | 0 | 0 | 0 | -
CCOC(=O)C1=C2N(C)c3ccccc3N2CCC1=O | 0 | 0 | 0 | 0 | 0 | 0
N#C/C(=C(/O)c1ccc(Br)s1)c1nc2ccccc2[nH]1 | - | - | - | - | 0 | -
O=C(Nc1ccc2c(c1)OCCO2)c1ccc2nccnc2c1 | 0 | 0 | 50 | 0 | 68 | 0
COc1cccc(/C=N/NC(=S)Nc2cccc(C(=O)O)c2)c1O | 68 | 0 | 66 | 0 | 87 | 0
N/C(=N\OC(=O)c1ccccc1Cl)c1ccccn1 | 78 | 66 | 69 | 0 | 79 | 70
CCOc1ccc2[nH]c(S(=O)(=O)CC)nc2c1Cl | 0 | 0 | 0 | 0 | 0 | 0
COc1ccc(OCC(=O)N/N=C(\CCC(=O)O)c2cccs2)cc1 | 0 | 0 | 0 | 0 | 0 | 0
O=C(N/N=C/c1ccc2nccnc2c1)c1ccccc1O | - | 63 | - | - | - | 63
CN(Cc1ccccc1Cl)C(=O)CNC(=O)C12CC3CC(CC(C3)C1)C2 | - | - | - | - | 0 | -
CCOC(=O)C1(C)CCCCCN1C(=O)c1ccc(Cl)nc1 (stereo not given) | - | - | - | - | 0 | -
Cc1sc2ncn(CC(=O)N3CCN(c4ccccc4)CC3)c(=O)c2c1S(=O)(=O)N1CCOCC1 | - | - | - | - | 0 | -
Cc1cn([C@H]2C[C@H](O)[C@@H](CCC(=O)NCCCc3ccccc3)O2)c(=O)[nH]c1=O | - | - | - | - | 0 | -
O=[N+]([O-])c1ccccc1S(=O)(=O)NCCSCc1ccco1 | - | - | - | - | 0 | -
Cn1c(SCCCC(=O)c2ccc(F)cc2)nnc1-c1ccncc1 | 0 | 0 | 0 | 0 | 0 | -
COc1cc(/C=N/N=C(\N)c2nonc2N)cc(OC)c1O | - | 0 | - | - | 0 | -
COc1ccc(CN2C(=O)CN(S(C)(=O)=O)CC2(C)C(=O)Nc2ccc3c(c2)OCCO3)cc1OC (stereo not given) | - | - | - | - | 0 | -
CNC(=S)N/N=C(\C)c1ccc(N2CCOCC2)cc1 | 0 | 0 | 0 | 0 | 0 | 0
Cc1ccccc1[C@@H](NC(=O)OC(C)(C)C)C(=O)OC(C)(C)C | - | - | - | - | 0 | -
O=C(O)CCn1cc(-c2ccc(Cl)cc2)nc1-c1ccncc1 | - | - | - | - | 0 | -
O=C(NCc1ccccn1)C(=O)N/N=C/c1ccc2c(c1)OCO2 | 0 | 0 | 0 | 0 | 0 | 0
SMILES | STAT1 blocker | PPC-1+TRAIL kill | STAT3 inh | STAT3 act | TRAIL sens C8 | PPC-1 tox
CCOc1ccc(C/C(N)=N/n2cnnc2)cc1 | 0 | 0 | 0 | 0 | 0 | 0
O=C(NC(=S)Nc1ccccn1)c1ccco1 | 0 | 0 | 0 | 0 | 0 | -
O=C(COC(=O)c1ncc(Cl)c(Cl)c1Cl)Nc1cccnc1Cl | - | - | - | - | 0 | -
COC(=O)c1nc2n(n1)C(c1ccc(OC)c(OC)c1OC)C1=C(CCCC1=O)N2 (stereo not given) | 0 | 0 | 0 | 0 | 0 | 0
CC(=O)Nc1c2c(nn1-c1cccc(Cl)c1)CS(=O)(=O)C2 | - | - | - | - | 0 | -
CCNC(=S)N/N=C/c1sc(N2CCCCC2)nc1-c1cccs1 | 0 | 0 | 0 | 0 | 0 | 0
COc1ccc(Nc2cc(C)nc3ncnn23)c(OC)c1 | 0 | 0 | 0 | 0 | 0 | -
CN(C)C(CNC(=O)c1cc(-c2ccco2)nc2ccccc12)c1ccccc1 (stereo not given) | - | - | - | - | 0 | -
COc1cccc(C(=O)CN(C(=O)c2ccc(Cl)c(Cl)c2)N2C(=O)C3CCCCC3C2=O)c1 (stereo not given) | 0 | 0 | 0 | 0 | 0 | 0
CCOC(=O)c1cccc(C(=O)Nc2nc3ccc(OC)cc3s2)n1 | 0 | 68 | 0 | 0 | 82 | 67
O=C(CN1C(=O)NC2(CCCC2)C1=O)N1CCN(S(=O)(=O)c2ccc(Cl)c(C(F)(F)F)c2)CC1 | - | - | - | - | 0 | -
CC1CCCCC1NC(=O)c1ccc(NS(=O)(=O)c2ccc3[nH]c(=O)[nH]c3c2)cc1 (stereo not given) | - | - | - | - | 0 | -
Cn1c(CCN2CCCCC2)nc2cc(NC(=O)COc3ccc(Cl)cc3)ccc21 | - | - | - | - | 0 | -
COc1cc(C)ccc1OCC(=O)OCC(=O)c1[nH]c(C)c(C(C)=O)c1C | - | - | - | - | 0 | -
O=C(c1ccccc1)n1c(=S)nc2ccccn21 | - | 72 | - | - | 84 | 74
O=C(Nc1ccccn1)c1cc2ccccc2o1 | 53 | 81 | 89 | 0 | 83 | 80
Cn1c(Cc2cccc3ccccc23)nnc1SCc1ccc([N+](=O)[O-])cc1 | 0 | 0 | 0 | 0 | 0 | -
